Experimental data as given in the M2OR odorant receptor database.

Target: T1, OR5B17 (Homo sapiens) (UniProt Q8NGF7)
T1 sequence (whole entry): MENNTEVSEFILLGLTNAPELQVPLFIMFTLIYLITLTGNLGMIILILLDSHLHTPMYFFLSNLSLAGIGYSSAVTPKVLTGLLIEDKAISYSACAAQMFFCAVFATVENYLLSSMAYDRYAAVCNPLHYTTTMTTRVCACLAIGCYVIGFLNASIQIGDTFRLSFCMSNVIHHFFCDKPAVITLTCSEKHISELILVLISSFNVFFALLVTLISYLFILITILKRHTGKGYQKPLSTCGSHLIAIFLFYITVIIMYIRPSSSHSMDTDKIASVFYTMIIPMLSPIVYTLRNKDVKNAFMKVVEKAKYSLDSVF
Details: stereoisomer not certain
Outline: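 Whether a receptor–molecule pair is responsive (active) rests on the original authors' judgment that its measured signal was statistically different from baseline. Pairs without that judgment are non-responsive (inactive). Sources used varied assay methods, commonly transient luciferase assays in mammalian cell lines.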
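Further: active if original authors judged signal statistically different from baseline.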

Odorant receptor agonist call, active:
CCc1ccc(CC(C)(C)C=O)cc1

Odorant receptor agonist call, inactive:
CC(=O)OCc1ccccc1
CC(C)=CCCC(C)CC=O (stereo unspecified)
C=CC(C)(CCC=C(C)C)OC(C)=O (stereo unspecified)
CC(CC=O)c1ccc(C(C)(C)C)cc1 (stereo unspecified)
CC(C)CCCC(C)(C)O
C=CC(C)(O)CCC=C(C)CCC=C(C)C (stereo unspecified)
CCC=C(C)C(O)CCCCC (stereo unspecified)
CC(C)=CCCC(C)=CCO
CCCC(C)C(=O)OCC (stereo unspecified)
CC1CC(C)(c2ccccc2)CO1 (stereo unspecified)
Cc1occc(=O)c1OC(=O)C(C)C
COC1CC2CC1C1CC(C=O)CC21 (stereo unspecified)
CCCCC1CCC(=O)O1 (stereo unspecified)
CC=CC(=O)C1C(C)=CCCC1(C)C (stereo unspecified)
CC1=CCC2CC1C2(C)C (stereo unspecified)
COc1ccc(C)cc1
Cc1ccc(C(C)C)cc1O
CC(=O)C=CC1=C(C)CCCC1(C)C
OCc1ccccc1
C=CCOC(=O)COCCC(C)C
